PAD4 FP inh = human PAD4 inhibitors, primary screen, biochemical, fluorescence polarization, 1536-well format; 330,000 tested, 0.41% active; Protein-arginine deiminase type-4 (Homo sapiens), Q9UM07; AID 485272, 2010; recombinant PAD4, RCA probe fluorescence polarization; inhibition, % at 6.36 µM;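 active = percent inhibition above a cutoff equal to the mean of all tested compounds plus 3 SD, cut at about 15% in these data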
GSTO1 counter = inhibitors of recombinant GSTO1, primary screen, counter-screen for RBBP9 inhibitor project, biochemical, fluorescence polarization; AID 1974, 2009; Glutathione S-transferase omega-1 (Homo sapiens), P78417; activity-based probe fluorescence polarization; inhibition, % at 5.96 µM; 300,000 tested, 1.1% active;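 active = inhibition above the campaign mean inhibition plus 3 SD, cut at about 35% in these data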
TDP2 absorb = human TDP2 enzyme inhibitors, primary screen, biochemical, epi absorbance, recombinant enzyme | inhibition, % at 12.8 µM | Tyrosyl-DNA phosphodiesterase 2 (Homo sapiens), O95551 | T5PNP hydrolysis, p-nitrophenol absorbance 415 nm | 370,000 tested, 0.34% active;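 active = inhibition above the mean of all tested compounds plus 3 SD, set per campaign, cut at about 25% in these data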
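System – recombinant human TDP2 · Quantity – TDP2 enzyme at 120 nM final · Doses – single concentration, 12.8 µM nominal, with 1% DMSO · Incubation – 2 h at 37 °C · Measured by – epi absorbance of p-nitrophenol freed from T5PNP by hydrolysis · Read-out – % inhibition relative to enzyme-containing and enzyme-free wells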
PRMT1 inh = PRMT1 methyltransferase inhibitors, primary screen, biochemical, fluorescence polarization; Protein arginine N-methyltransferase 1 (Homo sapiens), Q99873; recombinant PRMT1, activity-based probe fluorescence polarization; inhibition, % at 2.79 µM; 370,000 tested, 1.3% active; AID 652257, 2013;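 active = inhibition above about 21% made by adding two undisclosed values, limit read from the data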
eLon inh = inhibitors of E. coli Lon protease, primary screen, biochemical, fluorescence polarization | P0A9M0 | purified E. coli Lon protease | inhibition, % at 7.94 µM | 360,000 tested, 0.42% active; in the data active = inhibition above about 13%, passing the limit was not always enough
Target sequence (P0A9M0 whole entry, looked up): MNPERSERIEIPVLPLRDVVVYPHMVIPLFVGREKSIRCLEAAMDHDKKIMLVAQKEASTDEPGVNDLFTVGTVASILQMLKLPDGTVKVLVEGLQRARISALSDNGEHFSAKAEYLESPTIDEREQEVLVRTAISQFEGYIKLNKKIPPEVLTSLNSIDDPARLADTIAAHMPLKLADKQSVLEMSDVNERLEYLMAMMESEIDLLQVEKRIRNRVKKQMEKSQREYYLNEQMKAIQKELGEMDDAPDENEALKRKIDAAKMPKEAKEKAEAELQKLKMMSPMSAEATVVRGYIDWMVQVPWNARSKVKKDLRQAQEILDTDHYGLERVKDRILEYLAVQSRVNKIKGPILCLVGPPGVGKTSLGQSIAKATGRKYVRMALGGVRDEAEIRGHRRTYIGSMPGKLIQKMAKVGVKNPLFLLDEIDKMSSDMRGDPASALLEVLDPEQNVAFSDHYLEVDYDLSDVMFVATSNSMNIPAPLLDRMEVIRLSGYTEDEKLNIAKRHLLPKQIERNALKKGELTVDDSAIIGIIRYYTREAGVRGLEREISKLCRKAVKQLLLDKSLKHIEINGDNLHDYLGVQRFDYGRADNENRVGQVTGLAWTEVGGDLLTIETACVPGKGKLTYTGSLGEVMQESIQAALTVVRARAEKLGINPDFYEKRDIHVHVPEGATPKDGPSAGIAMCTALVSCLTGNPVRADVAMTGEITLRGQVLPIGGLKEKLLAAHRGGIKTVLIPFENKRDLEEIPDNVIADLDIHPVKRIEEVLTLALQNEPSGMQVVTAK
GSTO1 inh conf = GSTO1 inhibitor hit confirmation, counter-screen for RBBP9 inhibitor project, biochemical, fluorescence polarization, triplicate; shares compounds with GSTO1 counter; recombinant GSTO1, probe fluorescence polarization; inhibition, % at 5.96 µM; 2,400 tested, 54% active; AID 2176, 2009;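 active = inhibition above the primary screen's cutoff, its mean inhibition plus 3 SD, cut at about 35% in these data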;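 also: loss of polarization as inhibitors block binding of rhodamine sulfonate ester activity probe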
GSTO1 recomb ABPP = inhibitors of purified human GSTO1, late-stage follow-up, biochemical, gel ABPP, SE-Rh probe, percent inhibition. inhibition, % at 1 µM. shares compounds with GSTO1 counter. 130 tested, 30% active. recombinant GSTO1, gel ABPP SE-Rh probe fluorescence;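 active = inhibition of the enzyme GSTO1 above about 75%, limit read from the data; inactive = inhibition below that limit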
Hits are given with their value; – = inactive; · = no result shown. Hits are enriched below; roughly 2.5% of the tested compounds scored in any of these assays.

SMILES	PAD4 FP inh	GSTO1 counter	TDP2 absorb	PRMT1 inh	eLon inh	GSTO1 inh conf	others
C[C@H](CO)N1C[C@H](C)[C@@H](CN(C)Cc2ccccc2C(=O)O)OCc2cnnn2CCCC1=O	·	·	–	–	–	·
CC(=O)Nc1ccc(N2CCN(c3ccc(F)cc3)CC2)cc1	–	–	–	–	–	·
COCC(C)OC(=O)c1c(N)n(CC(C)C)c2nc3ccccc3nc12 (stereo unspecified)	–	45.1	–	–	–	–
O=C1NN(c2ccccc2)C(=O)/C1=C/c1ccc(Sc2cccc3ccccc23)o1	–	49	–	–	–	66
COCCn1c(SCC(=O)N2CCCCCC2)nnc1-c1ccco1	–	39	–	–	–	–
CC(C)OP(=O)(OC(C)C)C1(NS(=O)(=O)c2ccc(Cl)cc2)C=C(Cl)C(=O)C(Cl)=C1	–	62	–	30	–	44
O=C(NCCC1=CCCCC1)C1CCN(S(=O)(=O)c2ccccc2[N+](=O)[O-])CC1	·	·	–	–	·	·
CC(C)=C1C(=O)NN(c2ccc(C)c(Cl)c2)C1=O	–	44	–	–	–	–
CC1CCCN(CCC(=O)c2ccc(Br)cc2)C1 (stereo unspecified)	–	–	–	–	–	·
O[C@H](COc1cccc(Cl)c1)CN1CCC(C(O)(c2ccccc2)c2ccccc2)CC1	·	·	–	–	·	·
CCCN(CC(=O)Nc1ccccc1C)C(=O)CCl	–	81	–	–	–	92	GSTO1 recomb ABPP=–
CCc1ccc(NC(=O)Cn2c3[n+](c4c(F)c(F)ccc42)CCCCC3)cc1	–	77.5	–	–	–	88.7
CCOC(=O)C1=C(C)OC(N)=C(C#N)C1c1ccoc1 (stereo unspecified)	–	–	–	–	–	·
Oc1ccc(C=Nc2cccc3ccccc23)c(O)c1	–	38.2	–	–	–	–
CC(=O)N(Cc1ccc(F)cc1)C1=C(NCCc2ccccc2)C(=O)c2ccccc2C1=O	–	44	–	–	–	46
O=C(Cc1nnc(NC(=O)c2ccccc2)s1)N/N=C\c1ccc(O)c(O)c1	–	39	–	–	–	–
CC1=NN(c2ccc(C(=O)O)cc2)C(=O)/C1=C\c1ccc(OC(=O)c2cccs2)cc1	–	55	–	–	–	–
COC(=O)c1cccc(Cn2ccc3ccc(-c4ccc5ccn(C(=O)c6ccccc6OC)c5c4)cc32)c1	·	·	–	–	·	·
CCCCOc1ccc(-c2ncc(C(=O)O)c(C)n2)cc1	–	43.4	–	–	–	–
CCOc1ccc(N(CCCCO)C(=S)NC(=O)c2ccc(C)c(Br)c2)cc1	–	47	–	–	–	–
Cc1ccc(SC2=C(Sc3ccc(C)cc3)C(=O)c3ccccc3C2=O)cc1	–	71.3	–	–	–	–
O=C1C2C3C=CC(CC3)C2C(=O)N1c1ccccc1 (stereo unspecified)	·	·	–	–	–	·
O=C(CCl)N1c2ccccc2SCC1c1ccccc1 (stereo unspecified)	–	85.7	–	–	–	93.6	GSTO1 recomb ABPP=75.0
O=C(NC1CCCCN(Cc2ccc(Cl)cc2)C1=O)C1C2CC3CC(C2)CC1C3 (stereo unspecified)	·	·	–	–	·	·
COC(=O)[C@]12C[C@H](CC(=O)N3CCC(c4ccccc4)CC3)C(=O)N(Cc3ccc(Cl)cc3Cl)C1=C[C@H](C(C)(C)C)O[C@@H]2C	·	·	–	–	·	·
SMILES	PAD4 FP inh	GSTO1 counter	TDP2 absorb	PRMT1 inh	eLon inh	GSTO1 inh conf	others
Cc1nc(CCNC(=O)CC2C(=O)NCCN2CC(C)C)nc2c1CCC2 (stereo unspecified)	–	–	–	–	–	·
Cc1cc(Cl)ccc1OCCCC(=O)NCCc1nnc2ccccn12	–	–	–	–	–	·
Cc1nc(-n2nnc3ccccc32)c2c3c(sc2n1)CCCC3	–	127	–	–	–	–
O=[N+]([O-])c1cccc(C=Nc2cccc3ccccc23)c1O	–	41.4	–	–	–	–
O=S1(=O)CCO[C@H]2Cc3ccccc3[C@H]2N1Cc1ccc(Cl)cc1	–	38	–	–	–	–
C=CCOc1cccc(/C=C2\C(=O)N(Cc3ccc(C)cc3)C(C)=C2C(=O)OC)c1	–	–	–	–	–	·
O=C(O)CN1C(=O)/C(=C\c2cccc(OCc3ccccc3)c2)SC1=S	–	40.0	–	30.1	–	–
O=C(O)CCCN1C(=O)/C(=C\c2ccccc2OCc2ccccc2)SC1=S	–	39.5	–	–	–	48.0
C#CCNC(=O)C[C@H]1C(=O)N(CCc2ccc(Cl)cc2)C2=CCCC[C@@]21C(=O)OCC	·	·	–	–	·	·
O=C(CCl)N=c1sccn1Cc1ccc(Cl)cc1Cl	–	76	–	–	–	91
O=C(CCc1ccccc1)N[C@H]1[C@H](OC(=O)c2ccco2)CCC[C@]12C(=O)N(Cc1ccccc1)c1ccccc12	·	·	–	–	·	·
CCOC(=O)C1=C(C)N(c2ccc(OC)cc2)C(=O)/C1=C\c1ccc(O)c(OCC)c1	–	57	–	32	–	–
COCc1cc(C)nc(SCC(=O)c2ccc(O)c(O)c2)c1C#N	–	48	–	–	–	–
CCCCNC(=O)Oc1cc(CCl)on1	–	83	·	·	·	91	GSTO1 recomb ABPP=–
C/C(=C/c1oc2ccc(O)cc2c1[N+](=O)[O-])N(C)C	–	51.0	–	24.2	–	–
O=C1CCCC(O)=C1C=Nc1ccc(O)cc1	–	60	–	–	–	–
O=C(NN1C(=O)c2ccccc2NC1c1ccc([N+](=O)[O-])o1)c1ccccc1 (stereo unspecified)	–	44	–	–	–	–
O=C(CCl)N1N=C(c2cccs2)CC1c1ccco1 (stereo unspecified)	–	92	–	–	–	100
CSCCC(NC(=O)c1ccco1)C(=O)N1CCC(C(N)=O)CC1 (stereo unspecified)	–	–	–	–	–	·
O=C(c1cccs1)N1CC[C@H]2[C@H](CCCN2Cc2ccc(F)cc2)C1	·	·	–	–	·	·
COc1ccc(C(=O)NCc2nnc(SCC(=O)c3ccccc3)o2)cc1	–	–	–	–	–	·
O=C(O)CCCN1C(=O)/C(=C/C=C/c2ccco2)SC1=S	–	41.9	–	41.5	–	37.0
COc1cc(/C=C2/C(=O)NN(c3cccc(C)c3)C2=O)ccc1OC(=O)c1ccco1	–	–	–	–	–	·
Oc1ccc(-c2cn3c(n2)SCC3)cc1O	–	53	–	–	–	–
CCc1cc2c(nc1CC)CCCN2S(=O)(=O)c1ccccc1	·	·	–	–	·	·

Screening data (PubChem)
